Measurements from ChEMBL document CHEMBL1144050, “Two novel acetogenins, annoglaxin and 27-hydroxybullatacin, from Annona glabra” (J Nat Prod, 1999).
Values after ≈ are worked out from the molar mass of the structure shown.

Assays:
[1] = system: A549; experiment: Cytotoxicity against human A549 cells after 7 days by MTT assay; assay type: functional; details: A549, 168 h, read-out: ED50 (the source's name)
Summary of the method: (§1)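 Standard 7-day MTT cytotoxicity assay on human tumour lines: A-549 (lung carcinoma), MCF-7 (breast carcinoma), HT-29 (colon adenocarcinoma), A-498 (kidney carcinoma), PC-3 (prostate adenocarcinoma), PACA-2 (pancreatic carcinoma). Adriamycin was run as the positive control standard.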

[2] = system: A498; experiment: Cytotoxicity against human A498 cells after 7 days by MTT assay; assay type: functional; details: for EC50: Homo sapiens, A498, 168 h, read-out: ED50 (the source's name); summary of the method: as §1
[3] = system: MCF7; experiment: Cytotoxicity against human MCF7 cells after 7 days by MTT assay; assay type: functional; summary of the method: as §1
[4] = system: PC-3; experiment: Cytotoxicity against human PC-3 cells after 7 days by MTT assay; assay type: functional; details: for EC50: Homo sapiens, PC-3, 168 h, read-out: ED50 (the source's name); summary of the method: as §1
[5] = system: Artemia salina; experiment: (§2) Toxicity in brine shrimp; assay type: organism-based; details: in vivo
[6] = system: HT-29; experiment: Cytotoxicity against human HT29 cells after 7 days by MTT assay; assay type: functional; details: for EC50: Homo sapiens, HT-29, 168 h, read-out: ED50 (the source's name); summary of the method: as §1
[7] = system: MIA PaCa-2; experiment: Cytotoxicity against human PACA2 cells after 7 days by MTT assay; assay type: functional; details: for EC50: Homo sapiens, MIA PaCa-2, 168 h, read-out: ED50 (the source's name); summary of the method: as §1
[8] = as §2; assay type: organism-based; details: artemia salina, in vivo

Row | SMILES | EC50 [1] [µg/mL] | ED50 [2] [×10⁻⁸ ug/ml] | ED50 [3] [×10⁻⁴ ug/ml] | ED50 [4] [×10⁻⁹ ug/ml] | LC50 [5] [×10⁻² ug/ml] | ED50 [6] [×10⁻⁵ ug/ml] | ED50 [7] [×10⁻⁹ ug/ml] | EC50 [2] [µg/mL] | EC50 ([3]; Homo sapiens, MCF7, 168 h, read-out: ED50 (the source's name)) [µg/mL] | EC50 [4] [µg/mL] | EC50 [6] [µg/mL] | EC50 [7] [µg/mL] | LC50 [8] [µg/mL]
1 | CCCCCCC[C@H](O)CC[C@H](O)[C@H]1CC[C@H]([C@H]2CC[C@H]([C@H](O)CCCCCCCCCC[C@@H](O)CC3=C[C@H](C)OC3=O)O2)O1 | 0.0021 (≈ 0.00329 µM) | 3.1 | 7.8 | <1 | 4.3 | 1.8 | <1 |  |  |  |  |  | 
2 | COc1cccc2c1C(=O)c1c(O)c3c(c(O)c1C2=O)C[C@@](O)(C(=O)CO)C[C@@H]3O[C@H]1C[C@H](N)[C@H](O)[C@H](C)O1 [DOXORUBICIN] | 0.0013 (≈ 0.00239 µM) |  |  |  |  |  |  | 0.0019 (≈ 0.0035 µM) | 0.09 (≈ 0.166 µM) | 0.02 (≈ 0.0368 µM) | 0.01 (≈ 0.0184 µM) | 0.0043 (≈ 0.00791 µM) | 
3 | CCCCCCCCCC[C@H](O)C[C@@H](O)[C@H]1CC[C@H]([C@H](O)CCC(=O)CCC[C@H](O)CCCCCC2=C[C@H](C)OC2=O)O1 [ANNOGLAXIN] | 1.1 (≈ 1.8 µM) |  | 4.3 |  |  |  |  | 1.8 (≈ 2.95 µM) |  | 0.87 (≈ 1.42 µM) | 0.18 (≈ 0.295 µM) | 1.6 (≈ 2.62 µM) | 0.29 (≈ 0.475 µM)
